Results of several laboratories.
Compare with care: the assays were run in different laboratories.

The IC50 of `O=C1C(NCCc2ccc(O)cc2)=CC2=NCCc3c[nH]c1c32` is reported as 404 nM (Babesia divergens; parasite growth, SYBR Green; 60 h, blood stage).
For `O=C(c1ccc(Oc2ccc(OCc3ccccc3)cc2)c([N+](=O)[O-])c1)C(Cl)Cl`, the inhibition was 86.4% (NCI-H1299; cell growth or viability, MTT; 2.5 µM).
`CC#CCOc1ccc(/C=C/c2cc(OC)cc(OC)c2-c2cnnn2C(=O)NCCc2ccccc2)cc1` gave an inhibition of 82.3% (RAW264.7; NO release, inhibitor, Griess; 10 µM, LPS-stimulated).
`CN(C)c1ccc(-c2c(C(N)=S)c(N)n(N)c(=O)c2C#N)cc1` gave an inhibition zone of 14 mm (Enterobacter cloacae; microbial growth, well diffusion; ATCC23355; 500 µg/mL).
The inhibition of `CC(=O)c1ccc(Oc2ccc(C(=O)C(Cl)Cl)cc2[N+](=O)[O-])cc1` is reported as 92.2% (NCI-H1299; cell growth or viability, MTT; 2.5 µM).
The inhibition of `C#CCOc1ccc(/C=C/c2cc(OC)cc(OC)c2-c2cnnn2C(=O)NCC)cc1` is reported as 71.3% (RAW264.7; NO release, inhibitor, Griess; 10 µM, LPS-stimulated).
The inhibition of `O=C(c1ccccc1)c1ccc(Oc2ccc(C(=O)C(Cl)Cl)cc2[N+](=O)[O-])cc1` is reported as 85.3% (NCI-H1299; cell growth or viability, MTT; 2.5 µM).
For `CN(Cc1ccc(C(C)(C)C)cc1)Cc1cccc2ccccc12`, the inhibition zone was ≥ 55 mm (Trichophyton mentagrophytes; microbial growth, disc diffusion; ATCC18748; 0.256 µg/mL, 72 h).
`CC(=O)OCCCOc1ccc(C(=O)C(Cl)Cl)cc1[N+](=O)[O-]` has an inhibition of 60.3% (NCI-H1299; cell growth or viability, MTT; 2.5 µM).
For `C#CCOc1ccc(/C=C/c2cc(OC)cc(OC)c2-c2cnnn2C(=O)NCCC)cc1`, the inhibition was 94.2% (RAW264.7; NO release, inhibitor, Griess; 10 µM, LPS-stimulated).
`CN(Cc1ccc(C2(C(F)(F)F)CC2)cc1)Cc1cccc2ccccc12.Cl` has an MFC of 8000 µg/mL (Trichophyton mentagrophytes; microbial killing, broth dilution; ATCC18748; 72 h).
With `C=CC(=O)NC1CCN(c2ncc3ncnc(Nc4ccc(Oc5ccc6c(c5)ncn6C)c(C)c4)c3n2)CC1` the EC50 was 7.54 nM (COR-L279; cell growth or viability).
